Measured values taken from ChEMBL document CHEMBL1146049, “Novel dual inhibitors of calpain and lipid peroxidation with enhanced cellular activity” (Bioorg Med Chem Lett, 2006).
pIC50: −log10 of the molar value. Calls of active or inactive are those of the source. No cut-off for these calls is given here.

What was measured:
Caspase-3 (Homo sapiens) = molecular target: T1, Caspase-3 (Homo sapiens) (UniProt P42574); assay: Inhibition of caspase3
T1 sequence (whole entry): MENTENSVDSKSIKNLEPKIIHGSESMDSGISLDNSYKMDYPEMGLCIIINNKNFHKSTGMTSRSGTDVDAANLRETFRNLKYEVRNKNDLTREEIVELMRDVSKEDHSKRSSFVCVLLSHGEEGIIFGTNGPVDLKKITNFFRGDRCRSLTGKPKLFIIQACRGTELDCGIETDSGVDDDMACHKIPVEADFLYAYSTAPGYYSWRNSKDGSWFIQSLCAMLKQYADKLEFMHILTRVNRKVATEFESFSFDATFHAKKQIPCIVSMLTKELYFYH

[1] = Ratio of pIC50 (rat calpain/human calpain 1)
Procedure, shortened: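 pRatio = −log(intracellular calpain IC50 / human calpain 1 IC50). The intracellular IC50 comes from glioma C6 cells, which were exposed to compound for 4 h in total, including 3 h with maitotoxin to induce calpain activation, with Suc-Leu-Tyr-AMC as substrate. The enzymatic IC50 comes from isolated human calpain 1 with the same substrate.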

[2] = Inhibition of maitotoxin induced intracellular calpain in glioma C6 cells; type: functional, cell-based; conditions: Rattus norvegicus
Procedure, shortened: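 Rat glioma C6 cells were exposed to compound for 4 h, the last 3 h with maitotoxin to activate calpain. Intracellular calpain activity was read as cleavage of the fluorogenic substrate Suc-Leu-Tyr-AMC. IC50 values are means of three experiments.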

[3] = molecular target: Chymotrypsinogen A (Bos taurus) (UniProt P00766); assay: Inhibition of alpha chymotrypsin
[4] = molecular target: Cathepsin B (Homo sapiens) (UniProt P07858); assay: Inhibition of cathepsinB
Calpain 1 [5] = molecular target: Calpain 1 (Homo sapiens, UniProt P07384); assay: (§1) Inhibition of isolated human calpain1; type: protein-complex assay
Procedure, shortened: (§2)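 Isolated human calpain 1 enzyme assay with Suc-Leu-Tyr-AMC as substrate; IC50 determined.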

[6] = tested on: Radical scavenging activity; assay: Inhibition of ferrous induced lipid peroxidation in rat brain microsomes; type: functional
Calpain 1 [7] = molecular target: T2, Calpain 1 (Homo sapiens, UniProt P04632+P07384); assay: as §1; type: protein-complex assay; procedure, shortened: as §2
T2 sequence (P04632 whole entry): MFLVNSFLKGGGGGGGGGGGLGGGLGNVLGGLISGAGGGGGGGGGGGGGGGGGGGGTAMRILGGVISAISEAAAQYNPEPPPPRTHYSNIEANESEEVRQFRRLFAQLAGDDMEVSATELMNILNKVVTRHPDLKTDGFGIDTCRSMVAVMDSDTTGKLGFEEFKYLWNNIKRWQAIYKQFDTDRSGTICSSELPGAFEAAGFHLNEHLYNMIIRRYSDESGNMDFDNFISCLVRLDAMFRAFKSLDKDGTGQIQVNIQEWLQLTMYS
T2 sequence (P07384 whole entry): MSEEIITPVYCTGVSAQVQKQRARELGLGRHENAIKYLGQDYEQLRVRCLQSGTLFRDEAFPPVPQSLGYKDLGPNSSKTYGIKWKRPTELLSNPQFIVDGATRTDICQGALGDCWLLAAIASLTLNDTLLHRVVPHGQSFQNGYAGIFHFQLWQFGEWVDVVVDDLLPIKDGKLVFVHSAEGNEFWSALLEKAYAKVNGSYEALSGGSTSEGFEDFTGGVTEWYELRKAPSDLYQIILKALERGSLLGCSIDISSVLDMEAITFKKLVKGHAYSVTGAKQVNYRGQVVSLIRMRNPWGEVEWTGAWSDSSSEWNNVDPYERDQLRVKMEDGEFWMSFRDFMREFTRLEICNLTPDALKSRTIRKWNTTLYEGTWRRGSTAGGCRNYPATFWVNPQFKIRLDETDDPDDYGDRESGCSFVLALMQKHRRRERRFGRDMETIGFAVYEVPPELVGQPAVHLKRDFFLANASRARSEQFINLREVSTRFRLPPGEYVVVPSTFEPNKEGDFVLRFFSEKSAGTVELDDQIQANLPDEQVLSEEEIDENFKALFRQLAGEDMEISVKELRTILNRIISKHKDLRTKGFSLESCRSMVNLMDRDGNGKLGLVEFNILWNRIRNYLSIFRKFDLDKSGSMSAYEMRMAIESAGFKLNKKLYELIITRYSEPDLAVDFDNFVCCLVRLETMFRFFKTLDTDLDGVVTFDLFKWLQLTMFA

Row | Structure (SMILES) | Activity (Caspase-3 (Homo sapiens)) | Negative log of IC50 ratio (cellular/enzyme) [1] | pIC50 [2] | Activity [3] | Activity [4] | pIC50 (Calpain 1 [5]) | pIC50 [6] | pIC50 (Calpain 1 [7])
1 | CC(C)C[C@H](NC(=O)CNC(=O)COc1ccc2c(c1)Nc1ccccc1S2)C(=O)N[C@H]1CCOC1O (some centres not stated) | inactive | -0.9 | 4.20 | inactive | Active | 8.10 | – | –
2 | CC(C)C[C@H](NC(=O)[C@H](C)NC(=O)COc1ccc2c(c1)Nc1ccccc1S2)C(=O)N[C@H]1CCOC1O (some centres not stated) | inactive | 0.22 | 4.82 | inactive | Active | 7.60 | – | –
3 | CC(C)C[C@H](NC(=O)COc1ccc2c(c1)Nc1ccccc1S2)C(=O)N[C@@H](CC(C)C)C(=O)N[C@H]1CCOC1O (stereo in doubt; 6d-08) [listing 1 of 2 here] | inactive | 2.24 | – | inactive | Active | – | – | –
4 | CC(C)C[C@H](NC(=O)[C@@H](NC(=O)COc1ccc2c(c1)Nc1ccccc1S2)c1ccccc1)C(=O)N[C@H]1CCOC1O (some centres not stated) | inactive | 1.65 | 5.30 | inactive | Active | 6.65 | – | –
5 | CC(C)C[C@H](NC(=O)c1ccc2c(c1)Nc1ccccc1S2)C(=O)N[C@@H](CC(C)C)C(=O)N[C@H]1CCOC1O (some centres not stated) | – | – | 5.74 | – | – | 7.07 | 5.96 | –
6 | CC(C)C[C@H](NC(=O)C(C)(C)NC(=O)COc1ccc2c(c1)Nc1ccccc1S2)C(=O)N[C@H]1CCOC1O (some centres not stated) | inactive | 0.66 | 4.52 | inactive | Active | 6.86 | – | –
7 | CC(C)C[C@H](NC(=O)[C@@H](NC(=O)COc1ccc2c(c1)Nc1ccccc1S2)C(C)(C)C)C(=O)N[C@H]1CCOC1O (some centres not stated) | inactive | 1.95 | 5.40 | inactive | Active | 6.45 | – | –
8 | Cc1cc(C(C)(C)C)c(O)c(C(C)(C)C)c1 [BUTYLATED HYDROXYTOLUENE] | – | – | – | – | – | – | 5.49 | –
9 | CC(C)C[C@H](NC(=O)[C@H](CO)NC(=O)COc1ccc2c(c1)Nc1ccccc1S2)C(=O)N[C@H]1CCOC1O (some centres not stated) | inactive | 1.21 | 5.52 | inactive | Active | 7.31 | – | –
10 | CCC[C@H](NC(=O)COc1ccc2c(c1)Nc1ccccc1S2)C(=O)N[C@@H](CC(C)C)C(=O)N[C@H]1CCOC1O (some centres not stated) | inactive | 2.4 | 6.22 | inactive | Active | 6.82 | – | –
11 | CC(C)C[C@H](NC(=O)[C@@H](NC(=O)COc1ccc2c(c1)Nc1ccccc1S2)[C@H](C)O)C(=O)N[C@H]1CCOC1O (some centres not stated) | inactive | 1.28 | 5.70 | inactive | Active | 7.42 | – | –
12 | CC(C)C[C@H](NC(=O)[C@H](NC(=O)COc1ccc2c(c1)Nc1ccccc1S2)C(C)C)C(=O)N[C@H]1CCOC1O (some centres not stated) | inactive | 1.54 | 4.80 | inactive | Active | 6.26 | – | –
13 | CC(C)C[C@H](NC(=O)COc1ccc2c(c1)Nc1ccccc1S2)C(=O)N[C@@H](CC(C)C)C(=O)N[C@H]1CCOC1O (stereo in doubt; 6d-08) [listing 2 of 2 here] | – | – | 6.22 | – | – | 6.98 | – | –
14 | CC(C)C[C@H](NC(=O)COc1ccc2c(c1)Nc1ccccc1S2)C(=O)N[C@@H](CC(C)C)C(=O)N[C@H]1CCOC1O (stereo in doubt; 6d) | – | – | – | – | – | – | 6.48 | 6.98
15 | CC[C@H](NC(=O)COc1ccc2c(c1)Nc1ccccc1S2)C(=O)N[C@@H](CC(C)C)C(=O)N[C@H]1CCOC1O (some centres not stated) | inactive | 2.05 | 6.10 | inactive | Active | 7.05 | – | –
16 | CC(C)C[C@H](NC(=O)Cc1ccc2c(c1)Nc1ccccc1S2)C(=O)N[C@@H](CC(C)C)C(=O)N[C@H]1CCOC1O (some centres not stated) | – | – | 5.60 | – | – | 7.26 | 6.02 | –
17 | CC(C)C[C@H](NC(=O)[C@@H](NC(=O)COc1ccc2c(c1)Nc1ccccc1S2)C(C)C)C(=O)N[C@H]1CCOC1O (some centres not stated) | inactive | 1.88 | 6.00 | inactive | Active | 7.12 | – | –
18 | CC(=O)OC1OCC[C@@H]1NC(=O)[C@H](CC(C)C)NC(=O)[C@H](CC(C)C)NC(=O)c1ccc2c(c1)Nc1ccccc1S2 (some centres not stated) | – | – | 5.77 | – | – | 6.04 | 5.64 | –
19 | CC(C)C[C@H](NC(=O)CCc1ccc2c(c1)Nc1ccccc1S2)C(=O)N[C@@H](CC(C)C)C(=O)N[C@H]1CCOC1O (some centres not stated) | – | – | 5.00 | – | – | 6.82 | 5.48 | –
